Results as given in PMC4010290 (Journal of Agricultural and Food Chemistry, 2014).

How the values were obtained:
[1] = target: Bovine serum albumin (BSA), Trp134 and Trp213 (Bos taurus, UniProt P02769); assay: Time domain fluorescence lifetime of the two Trp residues of BSA; assay type: binding; details: for τ fluorescence lifetime Trp134 / τ fluorescence lifetime Trp213: 25 μM phenolic
Procedure, shortened: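 BSA (3 μM final) mixed with test compound (25 μM) in 0.2 M sodium phosphate with 0.1 M NaCl at pH 3.0, 5.0 or 7.4. Samples vortexed, nitrogen-sparged 20 min, then held 1 h at 22 °C. Time-correlated single-photon counting used 250 nm LED excitation, collecting to 10000 peak counts. Biexponential decay fit gave lifetimes and amplitudes for Trp134 and Trp213.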

[2] = target: T1, Bovine serum albumin (BSA) (Bos taurus, UniProt P02769); assay: BSA fluorescence quenching; assay type: binding; details: for KSV (Stern–Volmer constant, BSA fluorescence quenching): 3 μM BSA, 22 °C
T1 sequence (P02769 25-607): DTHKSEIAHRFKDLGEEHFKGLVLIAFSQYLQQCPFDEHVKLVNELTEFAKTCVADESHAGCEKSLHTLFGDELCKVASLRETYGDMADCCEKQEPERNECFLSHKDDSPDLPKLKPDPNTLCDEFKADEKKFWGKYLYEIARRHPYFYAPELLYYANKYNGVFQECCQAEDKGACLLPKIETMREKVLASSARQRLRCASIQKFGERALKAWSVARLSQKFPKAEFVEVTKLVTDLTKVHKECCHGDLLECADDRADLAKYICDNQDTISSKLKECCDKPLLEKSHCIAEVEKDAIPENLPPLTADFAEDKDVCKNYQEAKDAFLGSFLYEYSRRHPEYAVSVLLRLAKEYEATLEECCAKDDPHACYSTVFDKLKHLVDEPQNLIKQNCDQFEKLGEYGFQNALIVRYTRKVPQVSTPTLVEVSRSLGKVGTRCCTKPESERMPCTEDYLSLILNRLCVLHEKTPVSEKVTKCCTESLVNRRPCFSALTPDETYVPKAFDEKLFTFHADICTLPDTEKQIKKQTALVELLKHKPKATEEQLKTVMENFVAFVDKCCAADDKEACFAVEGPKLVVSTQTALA

[3] = target: T1, Bovine serum albumin (BSA); assay: Induced circular dichroism spectra of BSA; assay type: binding; details: 200 μM ligand; 30 μM BSA; pH 7.4
Procedure, shortened: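 BSA at 30 μM in 0.2 M sodium phosphate, pH 7.4, with test compound at 0–200 μM, dissolved from water stocks. CD recorded 355–245 nm in a 1 mm cell under dry nitrogen at 298–301 K. Settings were 12 accumulated scans, 0.5 nm pitch, 1.0 nm bandwidth and 100 nm/min. Buffer spectrum subtracted, and induced CD calculated from sample spectra by the paper's equation.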

BSA Sudlow site I = details: cited from earlier work
BSA = BSA (Bos taurus, UniProt P02769); assay type: binding, bovine; details: pH 7.4; TB up to a 50-fold excess
Sequence of BSA (P02769 25-607): as above

BSA Sudlow site II = details: cited from earlier work

Sequence of Bovine serum albumin (BSA), Trp134 and Trp213 (P02769 25-607): as above

SMILES	τ fluorescence lifetime Trp134 ([1]; pH 3.0) [ns]	τ fluorescence lifetime Trp213 ([1]; pH 3.0) [ns]	τ fluorescence lifetime Trp134 ([1]; pH 5.0) [ns]	τ fluorescence lifetime Trp213 ([1]; pH 5.0) [ns]	τ fluorescence lifetime Trp134 ([1]; pH 7.4) [ns]	τ fluorescence lifetime Trp213 ([1]; pH 7.4) [ns]	Reduction of fluorescence lifetime of Trp213 ([1]; pH 7.4 only, 25 μM) [%]	KSV (Stern–Volmer constant, BSA fluorescence quenching) ([2]; pH 3.0)	KSV (Stern–Volmer constant, BSA fluorescence quenching) ([2]; pH 5.0)	KSV (Stern–Volmer constant, BSA fluorescence quenching) ([2]; pH 7.4)	Fluctuation of the amplitudes of the induced CD spectra [3] [mdeg]	Change of lifetime of either Trp ([1]; any pH, 25 μM)	Apparent affinity for BSA [2]	Association constant, Sudlow site I (BSA Sudlow site I)	Inhibition of EGCg binding to BSA (BSA)	Association constant, Sudlow site II (BSA Sudlow site II)
COC(=O)c1cc(O)c(O)c(O)c1 [MG, methyl gallate]	5.38	2.11	6.49	2.85	6.29	2.06	30	0.85 × 10^4 M^–1	0.81 × 10^4 M^–1	5.4 × 10^4 M^–1	~0.2					
Oc1cc(O)c2c(c1)O[C@H](c1cc(O)c(O)c(O)c1)[C@H](O)C2 [EGC, (−)-Epigallocatechin]	5.41	2.15	6.58	3.04	6.54	2.93		0.30 × 10^4 M^–1	0.23 × 10^4 M^–1	0.64 × 10^4 M^–1	~0.2	did not change the lifetime	about 10^3 M^–1			
CCCCNC(=O)NS(=O)(=O)c1ccc(C)cc1 [TB, tolbutamide]														8.7 × 10^4 M^–1	did not inhibit	0.81 × 10^4 M^–1
CCCCC1C(=O)N(c2ccccc2)N(c2ccccc2)C1=O [PB, phenylbutazone]														6.2 × 10^5 M^–1		
